Experimental data reported in PMC3991427 (Angewandte Chemie (International ed. in English), 2014).

Tested on: MCF-7 breast cancer cells
Assay type: cell-based
Details: broad compound screen at 10 μM, compared with (+)-21
In short: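 Single-concentration screen: each test compound at 10 μM, run in parallel against MCF-7 breast cancer cells and non-tumorigenic MCF-10A breast cells. The assay is proliferation-based, and the read-out is relative cell number after treatment, expressed as a percentage. Selectivity is judged by comparing the MCF-7 response with the MCF-10A response.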

SMILES	inhibition of cell proliferation / cell growth (in words)
c1ccc2sccc2c1 [compound 29, benzothiophene]	did not inhibit cell growth
c1ccsc1 [compound 28, thiophene]	did not inhibit cell growth
